From PubChem BioAssay
Pf Dd2 growth – P. falciparum Dd2 growth inhibition; SYBR Green, 72 h; stronger effect = lower value; activity change, % at 10 µM; 2.3% of 94,000 active; AID 1159554; in the data active = activity change below about -80%; inconclusive = no clear call, values can overlap the other calls
GASC1 inh – inhibitors of human demethylase GASC-1 KDM4C; GST-KDM4C 2-372, H3K9me3 peptide, LANCE TR-FRET; 0.15% of 96,000 active; inhibition, % at 12.5 µM;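 active = mean replicate inhibition above about 25%, with at least 55% of replicates also reaching it, limit read from the data, passing the limit was not always enough; inconclusive = only one of those two conditions met; inactive = neither condition met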
Target sequence (Q9H3R0 2-372 limits assumed): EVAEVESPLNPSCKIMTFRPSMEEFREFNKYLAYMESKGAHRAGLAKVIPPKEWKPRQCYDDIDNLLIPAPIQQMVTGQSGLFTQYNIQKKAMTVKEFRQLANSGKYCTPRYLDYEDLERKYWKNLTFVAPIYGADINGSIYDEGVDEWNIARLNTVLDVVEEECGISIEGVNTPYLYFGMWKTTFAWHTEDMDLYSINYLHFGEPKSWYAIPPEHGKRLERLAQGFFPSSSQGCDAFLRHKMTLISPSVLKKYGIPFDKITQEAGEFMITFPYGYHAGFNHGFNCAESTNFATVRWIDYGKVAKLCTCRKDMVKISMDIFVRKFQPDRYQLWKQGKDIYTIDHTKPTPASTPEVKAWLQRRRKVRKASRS
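Material: GST-tagged GASC-1 (JMJD2C) catalytic fragment, aa 2-372 / Quantity: enzyme final amount 10 nM / Medium: HEPES buffer, pH 7.5, plus ascorbate / Doses: one test concentration per compound / Incubation: 30 min reaction, 60 min detection, RT / Measured by: LANCE TR-FRET / Read-out: inhibition from TR-FRET ratio decrease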
IDH1 mut inh – blocks human IDH1 R132H reductase activity. O75874. diaphorase/resazurin fluorescence, 60 min. inhibition, % at 10 µM. 0.18% of 70,000 active. AID 624101; in the data active = inhibition above about 34%; inconclusive = no clear call, values can overlap the other calls; inactive = below about 11%;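 also: 0% = DMSO and 100% = no enzyme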
T cruzi growth-1 – T. cruzi proliferation inhibition; AID 624255; inhibition, % at 8.34 µM; 5.9% of 77,000 active; T. cruzi beta-gal in NIH3T3, GalScreen luminescence, 90 h;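 active = mean inhibition above about 93%, with at least 55% of replicates each passing it, limit read from the data, passing the limit was not always enough; inconclusive = only one of those two conditions holds; inactive = neither condition holds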
T cruzi growth-2 – blocks T. cruzi growth in NIH3T3 host cells; shares compounds with T cruzi growth-1; T. cruzi beta-gal in NIH3T3, GalScreen luminescence, 90 h; inhibition, % at 8.35 µM; 72% of 5,600 active; AID 651739;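 active = mean replicate inhibition above about 95% and at least 55% of replicates individually reaching it, limit read from the data; inconclusive = only one of the two criteria is met; inactive = neither criterion is met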
T cruzi growth-3 – blocks T. cruzi growth in NIH3T3 host cells; T. cruzi beta-gal in NIH3T3, GalScreen luminescence, 90 h; inhibition, % at 2.09 µM; AID 651740; 21% of 5,600 active; shares compounds with T cruzi growth-1;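 active = mean inhibition above about 95%, with at least 55% of replicates also reaching it, limit read from the data; inconclusive = meets just one of the two conditions; inactive = meets neither condition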;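 also: plate controls were neutral control median for no effect and positive control median for full effect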
3T3 cytotox – kills mouse NIH/3T3 fibroblasts. shares compounds with T cruzi growth-1. NIH/3T3 viability, CellTiter-Glo ATP luminescence, 90 h. cytotoxicity (signal decrease), % at 8.35 µM. 14% of 5,600 active. AID 651742;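 active = mean signal decrease across replicates above about 35% based on untreated-well scatter, with enough replicates individually passing, limit read from the data; inconclusive = no rule stated though some were filed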;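 also: 0% = median of neutral control wells and 100% = median of positive control wells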
3T3 cytotox 2 – NIH/3T3 (mouse) viability loss; shares compounds with T cruzi growth-1; NIH/3T3 viability, CellTiter-Glo ATP luminescence, 90 h; inhibition, % at 24.9 µM; 56% of 5,600 active; AID 651744;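 active = mean loss of cell viability signal at or above a set limit, and enough replicates individually reaching it; inconclusive = meets only the mean limit or only the replicate share; inactive = meets neither condition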;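 also: 0% = median of neutral control wells and 100% = median of positive control wells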
Active calls of the source: *; ? = inconclusive; / = no result shown; ! = not confirmed by another sample. Only some compounds are listed: those with a hit (about 5.8% of all), similar ones and a draw of the others.

SMILES | Pf Dd2 growth | GASC1 inh | IDH1 mut inh | T cruzi growth-1 | T cruzi growth-2 | T cruzi growth-3 | 3T3 cytotox | 3T3 cytotox 2
COc1cccc(OC)c1C(=O)Nc1ccc(Cl)c(-c2nc3ncccc3o2)c1 | / | / | 0 | / | / | / | / | /
O=C(Nc1ccc(C(F)(F)F)cc1)Nc1ccc2c(c1)[C@@H]1C[C@@H](CC(=O)N3CCc4ccccc4C3)O[C@H](CO)[C@@H]1O2 | -49 | -1 | 0 | 138* | 97* | ? | -3 | 104*
CC(C)C#Cc1cnc2c(c1)C(=O)N([C@@H](C)CO)C[C@H](C)[C@@H](CN(C)Cc1cncnc1)O2 | 22 | -2 | 0 | 97* | 99* | 11 | -16 | 11
COc1ccc2c3c([nH]c2c1)[C@@H](CO)N(Cc1ccccc1OC)CC31CCN(C(C)=O)CC1 | 52 | / | / | / | / | / | / | /
CC(C)(C)c1ccc(-c2nnc(SCc3cccc(C(N)=O)c3)n2-c2ccc3c(c2)OCO3)cc1 | / | / | 0 | / | / | / | / | /
COc1ccccc1NC(=O)N1CCCCN2[C@H](CO)[C@H](c3ccc(C#Cc4ccccc4)cc3)[C@H]2C1 | -79 | -3 | / | 58 | / | / | / | /
Cc1ccc(C)c(NC(=O)CSc2cc(C)c3ccccc3n2)c1 | / | / | 1 | / | / | / | / | /
COc1ccc(-c2ccc([C@@H]3[C@H]4CN(C(=O)c5ccc6c(c5)OCO6)CCCCN4[C@H]3CO)cc2)cc1 | -46 | 0 | / | 112* | 101* | 82 | 23 | 104*
CCc1cccc(C)c1NC(=O)CSc1nnc(-c2ccncc2)n1-c1ccc(C)cc1 | / | / | 1 | / | / | / | / | /
CCCC#Cc1ccc([C@H]2[C@H](CO)N3CCCCN(CC4CC4)C[C@@H]23)cc1 | -46 | / | / | 98* | 109* | 43 | ? | 105*
Cc1ccc(-n2nc3cc(C)c(NC(=O)COc4cccc(C)c4)cc3n2)cc1 | / | / | 0 | / | / | / | / | /
OC[C@H]1[C@@H](c2ccc(C#Cc3cccnc3)cc2)[C@@H]2CN(Cc3ccccc3F)CCCCN12 | -74 | 0 | / | 111* | 96* | ? | 36* | 104*
CC(C)C#Cc1ccc2c(c1)O[C@H](CN(C)Cc1ccccn1)[C@H](C)CN([C@@H](C)CO)S2(=O)=O | -74 | / | -2 | 74 | / | / | / | /
NC(=O)COc1ccc(/C=N/NC(=O)CCCCC(=O)NO)cc1 | / | / | 0 | / | / | / | / | /
COc1ccc(CN(C)C[C@@H]2Oc3ccc(NC(=O)Nc4ccccc4)cc3C(=O)N([C@H](C)CO)C[C@@H]2C)cc1 | 2 | -1 | -1 | 24 | / | / | / | /
CCn1c(SCc2nc3ccccc3c(=O)[nH]2)nnc1-c1ccccc1F | / | / | 0 | / | / | / | / | /
CN(Cc1nc(-c2ccccc2)no1)S(=O)(=O)c1ccccc1 | / | / | 0 | / | / | / | / | /
O=C(C1CCCC1)N1CCCCN2[C@H](C1)[C@H](c1ccc(-c3cccc(F)c3)cc1)[C@@H]2CO | 23 | / | / | 88 | / | / | / | /
COc1cc(C(=O)Nc2ccc(Oc3ncnc4sc(C)c(C)c34)cc2)cc(OC)c1OC | / | / | 0 | / | / | / | / | /
O=C(C[C@H]1CC[C@H]2[C@@H](COC[C@H](O)CN2Cc2cccc(Cl)c2)O1)Nc1nccs1 | -49 | 0 | / | 133* | ? | 25 | 23 | 20
CN1c2ccc(-c3ccccc3F)cc2[C@@H]2[C@@H](CCN2C(=O)Cc2ccccn2)[C@@H]1CO | -49 | 4 | / | 104* | 101* | 40 | 6 | 17
CC1=NN(c2cc(Cl)cc(Cl)c2)C(=O)CC1 | / | / | -1 | / | / | / | / | /
COc1ccc(OC(=O)N(C)C[C@@H]2OCc3cn(nn3)CCCC(=O)N([C@H](C)CO)C[C@@H]2C)cc1 | 15 | -1 | 0 | 113* | 42 | -17 | 5 | 4
C/C=C/c1ccc([C@H]2[C@@H](CO)N(C(C)=O)[C@@H]2CNC(=O)c2ccccc2)cc1 | 5 | -1 | / | 104* | 97* | -87 | -24 | -31
CC1CCc2c(sc3nc(SC(C)C(=O)Nc4ccccc4)nc(N)c23)C1 (stereo not given) | / | / | 0 | / | / | / | / | /
SMILES | Pf Dd2 growth | GASC1 inh | IDH1 mut inh | T cruzi growth-1 | T cruzi growth-2 | T cruzi growth-3 | 3T3 cytotox | 3T3 cytotox 2
C[C@H]1CCCCO[C@H](CN(C)C(=O)Nc2cccc3ccccc23)[C@@H](C)CN([C@@H](C)CO)C(=O)c2cc(NC(=O)Nc3ccccc3)ccc2O1 | -9 | 0 | / | ? | 106* | 113* | 1 | -9
C[C@H]1CCCCO[C@H](CN(C)S(=O)(=O)c2cccs2)[C@@H](C)CN([C@@H](C)CO)C(=O)c2cc(NC(=O)Nc3ccc(F)cc3)ccc2O1 | -73 | -1 | / | 97* | 104* | 39 | 24 | 6
C[C@@H]1CN([C@@H](C)CO)S(=O)(=O)c2ccc(C#CC3CCCCC3)cc2O[C@H]1CN(C)C | -60 | -1 | 0 | 118* | 104* | 101* | 38* | 104*
O=C(NCc1ccco1)c1cc(-c2cccnc2)nc2ccc(Br)cc12 | / | / | 0 | / | / | / | / | /
COCC(=O)Nc1ccc2c(c1)C(=O)N(C)C[C@H](OC)[C@H](C)CN(Cc1cc(F)ccc1F)[C@H](C)CO2 | -79 | 2 | 0 | 105* | 1 | 11 | 2 | ?
C[C@H](CO)N1C[C@H](C)[C@H](CN(C)C(=O)Nc2ccc3c(c2)OCO3)OCCCC[C@H](C)Oc2ccc(NC(=O)NC3CCCCC3)cc2C1=O | -16 | 2 | 0 | 110* | 105* | 83 | -20 | -16
COCCNS(=O)(=O)c1cc([N+](=O)[O-])ccc1C | / | / | 0 | / | / | / | / | /
C[C@H](CO)N1C[C@H](C)[C@@H](CN(C)S(=O)(=O)c2ccc(Cl)cc2)OCCCC[C@H](C)Oc2ccc(NC(=O)C3CCCCC3)cc2C1=O | -67 | -1 | / | 107* | 104* | 46 | -22 | -4
COc1ccc(CN(C)C[C@H]2OCCCC[C@H](C)Oc3ccc(NC(=O)Nc4ccc5c(c4)OCO5)cc3C(=O)N([C@H](C)CO)C[C@H]2C)cc1 | -75 | 2 | / | 105* | ? | ? | 22 | 78*
CN(C)CC#Cc1cccc(-c2nc(C(=O)NCCCN3CCOCC3)cc3c2[C@H](CCO)N(S(=O)C(C)(C)C)C3)c1 (stereo not given in full) | / | / | / | 105* | 85 | 63 | -18 | -5
O=C(Nc1ccccc1)N1CCCCN2[C@H](C1)[C@@H](c1ccc(C#CC3CC3)cc1)[C@@H]2CO | 1 | 0 | / | 105* | 96* | 80 | 43* | 104*
